27 compounds from ChEMBL document CHEMBL1136108, “Benzoxazinones as PPARgamma agonists. part 1: SAR of three aromatic regions” (Bioorg Med Chem Lett, 2003) can be followed below.

SMILES strings stand for the structures. Where only a bound is given, the exact number is not on record here.

The target of data set [1] is T1, Peroxisome proliferator-activated receptor gamma (Homo sapiens) (UniProt P37231).
T1 sequence (whole entry): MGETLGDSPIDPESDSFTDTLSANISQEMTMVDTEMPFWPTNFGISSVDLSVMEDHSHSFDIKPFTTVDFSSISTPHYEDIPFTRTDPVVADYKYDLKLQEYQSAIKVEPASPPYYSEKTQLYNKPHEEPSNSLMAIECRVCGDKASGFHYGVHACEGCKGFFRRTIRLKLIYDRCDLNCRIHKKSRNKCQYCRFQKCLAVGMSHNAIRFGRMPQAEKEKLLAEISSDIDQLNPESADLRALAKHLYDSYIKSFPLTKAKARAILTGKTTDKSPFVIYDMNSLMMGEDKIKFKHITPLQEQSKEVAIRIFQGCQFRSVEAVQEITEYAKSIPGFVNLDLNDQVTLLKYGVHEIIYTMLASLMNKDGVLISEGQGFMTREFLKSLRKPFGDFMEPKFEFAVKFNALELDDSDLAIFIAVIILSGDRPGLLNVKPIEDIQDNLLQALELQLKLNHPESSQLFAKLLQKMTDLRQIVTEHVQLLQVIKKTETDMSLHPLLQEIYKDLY
In words: Functional potency was determined in pooled human preadipocytes by measurement of PPARg aP2 gene induction. In kind it is cell-based. An outline of the steps:
(§1)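 Pooled human preadipocytes treated with compound. Induction of the aP2 gene was quantified by a branched DNA technique. EC50 values are the mean of two experiments.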

The target of data set [2] is T1, Peroxisome proliferator-activated receptor gamma (Homo sapiens). In words: Agonist activity determined in peroxisome proliferator activated receptor gamma using PPAR gamma-Gal4 Luciferase cotransfection assay. In kind it is functional. An outline of the steps: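 HEK293 cells grown in DMEM/F-12 with 10% FBS and glutamine, co-transfected (DMRIE-C) with PPARg-Gal4 receptor and Gal4-luciferase reporter DNA. Next day, medium switched to 5% charcoal-treated FBS; after 6 h cells seeded and incubated overnight at 37°C. Compound exposure 24 h at 37°C, 5% CO2; luciferase read by Steady-Glo. Values are the mean of two experiments.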

Data set [3] has the same target. In words: PPAR gamma mediated aP2 gene induction in pooled human preadipocytes. In kind it is functional, cell-based. An outline of the steps:
as §1

Data set [4] can be described thus: Half life period in human hepatic S9 fraction was determined. The data set is classed as ADME, subcellular. The conditions noted are these: liver S9 fraction.
Data set [5] deals with Rattus norvegicus. In words: Area under curve (AUC0-24 h) after administration (30 mg/kg) in rat. In kind it is ADME, organism-based. Further details: dose 30 mg/kg, time < 24 hr; call rule not given here. The conditions noted are these: in vivo.
For another data set, the system named is Mus musculus. In words: Decrease in plasma glucose in db/db mice after 5 days of 30 mg/kg oral administration. The data set is classed as functional.
The test system of data set [6] is Rattus norvegicus. The experiment in a line: Oral bioavailability after administration (30 mg/kg) in rat; good. The conditions noted are these: in vivo. In kind it is ADME, organism-based.
Data set [7] is described as follows: Half life period after administration (30 mg/kg) in rat. The data set is classed as ADME, organism-based. Particulars: in vivo.
A short description of data set [8]: Half life period in human liver microsome was determined. The data set is classed as ADME. Particulars: liver microsomes.

In the case of `O=C(O)Cc1ccccc1OCCC1Oc2ccccc2N(Cc2ccc(F)cc2)C1=O` (stereo not drawn), the Activity in data set [1] came to 3.2 µM; in data set [2], 1.1 µM.
The like results for `O=C(O)Cc1ccccc1OCCC1Oc2ccccc2N(Cc2ccccc2)C1=O` (stereo not drawn) were, in that order, 4.6 µM and > 5 µM.
`O=C(O)CCc1ccccc1OCCC1Oc2ccccc2N(Cc2ccc(Cl)cc2)C1=O` (stereo not drawn): the figures for the Activity in [1] and in data set [2] were > 10 µM and > 5 µM, respectively.
The like results for `O=C(O)Cc1ccccc1OCCC1Oc2ccccc2N(Cc2ccc(Cl)c(Cl)c2)C1=O` (stereo not drawn) were, in that order, 2.6 µM and 0.96 µM.
Take `O=C(O)Cc1ccccc1OCCC1Oc2ccccc2N(Cc2ccc(F)c(F)c2)C1=O` (stereo not drawn): the Activity in data set [1] was 1.3 µM; in [2], 0.59 µM.
In the case of `O=C(O)Cc1ccccc1OCCC1Oc2ccccc2N(CCc2ccc(Cl)c(Cl)c2)C1=O` (stereo not drawn), the Activity was > 10 µM in data set [1] and > 5 µM in data set [2].
Compound `O=C(O)Cc1ccc(OCCC2Oc3ccccc3N(Cc3cccc(Cl)c3)C2=O)cc1` (stereo not drawn) yielded a Fold induction in data set [3] of 3.2.
Turning to `O=C(O)Cc1cccc(OCCC2Oc3ccccc3N(Cc3cccc(Cl)c3)C2=O)c1` (stereo not drawn), the Activity was > 10 µM in data set [1] and > 5 µM in [2]. In addition, in data set [3], the Fold induction was 5.5.
For the compound `COc1ccc(CN2C(=O)C(CCOc3ccccc3CC(=O)O)Oc3ccccc32)cc1` (stereo not drawn), the Activity in [1] amounted to 5.4 µM; in [2], 0.52 µM.
Take `O=C(O)Cc1ccccc1OCCC1Oc2ccc(C(=O)O)cc2N(Cc2ccc(Cl)cc2)C1=O` (stereo not drawn): the Activity in data set [1] is > 10 µM; in data set [2], > 5 µM.
In the case of `O=C(O)Cc1ccccc1OCCC1Oc2ccccc2N(Cc2cccc(Cl)c2)C1=O` (stereo not drawn), the Activity is 2.4 µM in data set [1] and 1.9 µM in [2]. This compound also showed a Fold induction in data set [3] of 6.2.
With `O=C(O)Cc1ccccc1OCCC1Oc2ccccc2N(Cc2ccc3c(c2)OCO3)C1=O` (stereo not drawn), the Activity amounted to 4.4 µM in data set [1] and 1.1 µM in [2].
As for `O=C(O)Cc1ccccc1OCCC1Oc2ccccc2N(Cc2ccc(C(F)(F)F)cc2)C1=O` (stereo not drawn), the Activity in data set [1] worked out at 0.51 µM; in [2], 0.5 µM.
For the compound `CN(CCOc1ccc(CC2SC(=O)NC2=O)cc1)c1ccccn1` (stereo not drawn), the Activity in [1] is 0.12 µM.
`O=C(O)Cc1ccccc1OCCC1Oc2cc(F)ccc2N(Cc2ccc(Cl)cc2)C1=O` (stereo not drawn): the Activity was > 10 µM in data set [1] and > 5 µM in data set [2].
The like results for `O=C(O)c1ccccc1OCCC1Oc2ccccc2N(Cc2ccc(Cl)cc2)C1=O` (stereo not drawn) were, in that order, > 10 µM and > 5 µM.
`O=C(O)CCc1cccc(OCCC2Oc3ccccc3N(Cc3cccc(Cl)c3)C2=O)c1` (stereo not drawn) came in with a Fold induction in data set [3] of 5.6.
Regarding `O=C(O)Cc1cccc(OCCC2Oc3ccccc3N(Cc3ccc(Cl)cc3)C2=O)c1` (stereo not drawn), the Activity in [1] was > 10 µM; in data set [2], > 5 µM.
As to `CC(=O)c1ccc2c(c1)OC(CCOc1ccccc1CC(=O)O)C(=O)N2Cc1ccc(Cl)cc1` (stereo not drawn), the Activity came to 6.2 µM in [1] and 1.8 µM in data set [2].
With `O=C(O)Cc1ccccc1OCCC1Oc2ccccc2N(Cc2ccc(Cl)cc2)C1=O` (stereo not drawn), the half-life in data set [4] was > 0.833 h; in data set [7] it was 20 h; in data set [8] it was > 0.833 h. In the data set on Rattus norvegicus [5], this compound yielded an AUC of 308 µM·h. In the data set with Mus musculus, this compound gave a Glucose level of 27%. Besides, the Activity in data set [1] amounted to 2.1 µM; in data set [2], 1.3 µM. Besides, the F entry with Rattus norvegicus [6] is “Active”.
Regarding `COc1ccc2c(c1)N(Cc1ccc(Cl)cc1)C(=O)C(CCOc1ccccc1CC(=O)O)O2` (stereo not drawn), the Activity in data set [1] was 6 µM; in [2], 1.8 µM.
In turn, `O=C(O)CCc1ccc(OCCC2Oc3ccccc3N(Cc3cccc(Cl)c3)C2=O)cc1` (stereo not drawn) displayed a Fold induction in data set [3] of 3.6.
With `O=C(O)Cc1ccccc1OCCC1CN(Cc2ccc(Cl)c(Cl)c2)c2ccccc2O1` (stereo not drawn), the Activity in data set [1] is > 10 µM; in data set [2], > 5 µM.
The like results for `O=C(O)Cc1ccccc1OCCC1Oc2cc3ccccc3cc2N(Cc2ccc(Cl)cc2)C1=O` (stereo not drawn) were, in that order, > 10 µM and > 5 µM.
Turning to `Cc1ccc2c(c1)OC(CCOc1ccccc1CC(=O)O)C(=O)N2Cc1ccc(Cl)cc1` (stereo not drawn), the Activity in data set [1] was found to be 4.2 µM; in data set [2] it was 2.1 µM.
Take `Cc1ccc(CN2C(=O)C(CCOc3ccccc3CC(=O)O)Oc3ccccc32)cc1` (stereo not drawn): the Activity is 5 µM in data set [1] and 2 µM in data set [2].
For `O=C(O)Cc1ccccc1OCCC1Oc2ccccc2N(c2ccc(Cl)c(Cl)c2)C1=O` (stereo not drawn), the Activity in data set [1] turned out to be 5.9 µM; in [2] it was 0.57 µM.
